# Assay results from ChEMBL document CHEMBL5370595, “Development of Iodinated Indocyanine Green Analogs as a Strategy for Targeted Therapy of Liver Cancer” (ACS Med Chem Lett, 2023).
# Columns and labels:
# [1] = Drug uptake in human HepG2 cells assessed as increase in mean fluorescence intensity at 10 uM incubated for 1 hr by flow cytometry analysis; format: ADME, cell-based; conditions: hepg2, 1 h
# Summary of the method: (§1)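 Flow cytometry of cells exposed to 10 μM compound for 1 h, read as mean fluorescence intensity. Cell lines were OATP1B3-overexpressing HEK-293T (lentiviral transduction, MOI 10), parental HEK-293T, Hep3B, HepG2 and Huh-7.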
# [2] = Drug uptake in human Hep3B cells assessed as increase in mean fluorescence intensity at 10 uM incubated for 1 hr by flow cytometry analysis; format: ADME, cell-based; conditions: hep 3b2, 1 h; summary of the method: as §1
# [3] = Drug uptake in human Huh-7 cells assessed as increase in mean fluorescence intensity at 10 uM incubated for 1 hr by flow cytometry analysis; format: ADME, cell-based; conditions: huh-7, 1 h; summary of the method: as §1
# [4] = Drug uptake in HEK293T cells expressing OATP1B3 assessed as increase in mean fluorescence intensity at 10 uM incubated for 1 hr by flow cytometry analysis; format: ADME, cell-based; conditions: human, hek-293t; summary of the method: as §1
# [5] = Drug uptake in parent HEK293T cells assessed as increase in mean fluorescence intensity at 10 uM incubated for 1 hr by flow cytometry analysis; format: ADME, cell-based; conditions: human, hek-293t; summary of the method: as §1
# [6] = Drug uptake in tumor of mouse xenografted with HB66 PDX model assessed as increase in fluorescence signal at 10 mg/kg, iv measured after 72 hrs post injection by IVIS Lumina imaging system; format: ADME, organism-based, Neoplasm; conditions: in vivo
# Summary of the method: (§2)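 Mice with orthotopic HB52 or HB66 hepatoblastoma PDX tumors, and non-tumor-bearing mice, received 10 mg/kg intravenously. Tumor growth was followed by MRI. Mice were imaged by IVIS at 24, 48 and 72 h, then tumors, livers and lungs were analysed ex vivo at 72 h, n = 1.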
# [7] = Drug uptake in tumor of athymic nude mouse xenografted with human Hep3B cells assessed as increase in tumor signal at 2 mg/kg, iv measured after 48 hrs post injection by IVIS Lumina imaging system; format: ADME, organism-based, Neoplasm, Hep 3B2; conditions: in vivo
# Summary of the method: (§3)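 Female athymic nude mice bearing Hep3B or Huh-7 tumors received 2 mg/kg intravenously. They were imaged by IVIS at 4, 24 and 48 h. Tumors and livers were excised at 48 h for ex vivo fluorescence, with background taken from the neck signal.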
# [8] = Drug uptake in liver of athymic nude mouse xenografted with human Hep3B cells assessed as increase in liver signal at 2 mg/kg, iv measured after 48 hrs post injection by IVIS Lumina imaging system; format: ADME, organism-based, Hep 3B2; conditions: in vivo; summary of the method: as §3
# [9] = Drug uptake in liver of mouse xenografted with HB66 PDX model assessed as increase in fluorescence signal at 10 mg/kg, iv measured after 72 hrs post injection by IVIS Lumina imaging system; format: ADME, organism-based; conditions: in vivo; summary of the method: as §2
# [10] = Drug uptake in human HepG2 cells assessed as increase in fluorescence signal at 25 uM incubated for 1 hr by flow cytometry based analysis; format: ADME, cell-based; conditions: hepg2, 1 h
# [11] = Drug uptake in human HB17 cells assessed as increase in fluorescence signal at 25 uM incubated for 1 hr by flow cytometry based analysis; format: ADME, cell-based; conditions: hb17, 1 h
# [12] = Drug uptake in tumor of mouse xenografted with HB52 PDX model assessed as increase in fluorescence signal at 10 mg/kg, iv measured after 72 hrs post injection by IVIS Lumina imaging system; format: ADME, organism-based, Neoplasm; conditions: in vivo; summary of the method: as §2
# [13] = Drug uptake in tumor of athymic nude mouse xenografted with human Huh-7 cells assessed as increase in tumor signal at 2 mg/kg, iv measured after 48 hrs post injection by IVIS Lumina imaging system; format: ADME, organism-based, Neoplasm; conditions: in vivo; summary of the method: as §3
# [14] = Drug uptake in liver of mouse xenografted with HB52 PDX model assessed as increase in fluorescence signal at 10 mg/kg, iv measured after 72 hrs post injection by IVIS Lumina imaging system; format: ADME, organism-based; conditions: in vivo; summary of the method: as §2
# [15] = Drug uptake in human SH-SY5Y cells assessed as increase in fluorescence signal at 25 uM incubated for 1 hr by flow cytometry based analysis; format: ADME, cell-based
# [16] = Drug uptake in human SH-SY5Y cells assessed as increase in fluorescence signal at 10 to 25 uM incubated for 1 hr by confocal fluorescence microscopy based analysis; format: ADME, cell-based; conditions: dose 10-25 µM
# [17] = Drug uptake in tumor of athymic nude mouse xenografted with human Hep3B cells assessed as tumor to background ratio at 2 mg/kg, iv measured after 4 to 48 hrs by IVIS Lumina imaging system; format: ADME, organism-based, Neoplasm, Hep 3B2; conditions: in vivo, time 4-48 hrs
# [18] = Drug uptake in human HB17 cells assessed as increase in fluorescence signal at 10 to 25 uM incubated for 1 hr by confocal fluorescence microscopy based analysis; format: ADME, cell-based; conditions: hb17, 1 h, dose 10-25 µM
# [19] = Drug uptake in human HepG2 cells assessed as increase in fluorescence signal at 10 to 25 uM incubated for 1 hr by confocal fluorescence microscopy based analysis; format: ADME, cell-based; conditions: hepg2, 1 h, dose 10-25 µM
# [20] = Ratio of drug concentration in athymic nude mouse tumor to liver xenografted with human Huh-7 cells assessed as tumor to liver ratio at 2 mg/kg measured after 48 hrs post injection by IVIS Lumina imaging system; format: ADME, organism-based; conditions: in vivo
# Summary of the method: (§4)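 Tumor-to-liver ratio was calculated from ex vivo fluorescence of excised tumors and livers at 48 h after 2 mg/kg intravenous dosing in xenograft-bearing female athymic nude mice.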
# [21] = Drug uptake tumor of in athymic nude mouse xenografted with human Huh-7 cells assessed as tumor to background ratio at 2 mg/kg, iv measured after 4 to 48 hrs by IVIS Lumina imaging system; format: ADME, organism-based, Neoplasm; conditions: in vivo, time 4-48 hrs
# [22] = Drug uptake in lung of non-tumor bearing mouse assessed as increase in fluorescence signal at 10 mg/kg, iv measured after 72 hrs post injection by IVIS Lumina imaging system; format: ADME, organism-based; conditions: in vivo; summary of the method: as §2
# [23] = Ratio of drug concentration in athymic nude mouse tumor to liver xenografted with human Hep3B cells assessed as tumor to liver ratio at 2 mg/kg measured after 48 hrs post injection by IVIS Lumina imaging system; format: ADME, organism-based; conditions: in vivo; summary of the method: as §4
# [24] = Drug uptake in athymic nude mouse liver xenografted with human Huh-7 cells assessed as increase in liver signal at 2 mg/kg, iv measured after 48 hrs post injection by IVIS Lumina imaging system; format: ADME, organism-based; conditions: in vivo; summary of the method: as §3
# [25] = Drug uptake in parent HEK293T cells at 10 uM incubated for 1 hr by DAPI staining based flow cytometry analysis; format: ADME, cell-based; conditions: human, hek-293t
# [26] = Drug uptake in HEK293T cells expressing OATP1B3 at 10 uM incubated for 1 hr by DAPI staining based flow cytometry analysis; format: ADME, cell-based; conditions: human, hek-293t
# [27] = Drug uptake in human Hep3B at 10 uM incubated for 1 hr by DAPI staining based flow cytometry analysis; format: ADME, cell-based; conditions: hep 3b2, 1 h
# [28] = Drug uptake in HEK293T cells expressing OATP1B3 by DAPI staining based confocal fluorescence microscopy analysis; format: ADME, cell-based; conditions: human, hek-293t
# [29] = Drug uptake in human Hep3B cells expressing OATP1B3 by DAPI staining based confocal fluorescence microscopy analysis; format: ADME, cell-based; conditions: hep 3b2
# [30] = Drug uptake in parent HEK293T cells by DAPI staining based confocal fluorescence microscopy analysis; format: ADME, cell-based; conditions: human, hek-293t
# [31] = Drug uptake in human HepG2 at 10 uM incubated for 1 hr by DAPI staining based flow cytometry analysis; format: ADME, cell-based; conditions: hepg2, 1 h
# [32] = Drug uptake in human HepG2 cells expressing OATP1B3 by DAPI staining based confocal fluorescence microscopy analysis; format: ADME, cell-based
Drug uptake [1],Drug uptake [2],Drug uptake [3],Drug uptake [4],Drug uptake [5],Drug uptake [10],Drug uptake [11],Drug uptake [15],Drug uptake [16],Ratio [17],Drug uptake [18],Drug uptake [19],Ratio [20],Ratio [21],Ratio [23],SMILES,other results
Active,Active,Active,Active,Active,–,–,–,–,–,–,–,–,–,–,CC1(C)C(/C=C/C=C/C=C/C=C2/N(CCCCS(=O)(=O)[O-])c3cccc(I)c3C2(C)C)=[N+](CCCCS(=O)(=O)[O-])c2ccc3ccccc3c21.[Na+],–
Active,Active,Active,Active,Active,Active,Active,Not Active,Not Active,5,Active,Active,2,2,3,CC1(C)C(/C=C/C=C/C=C/C=C2/N(CCCCS(=O)(=O)[O-])c3cccc(I)c3C2(C)C)=[N+](CCCCS(=O)(=O)[O-])c2cccc(I)c21.[Na+],Drug uptake [6]: Active; Drug uptake [7]: Active; Drug uptake [8]: Active; Drug uptake [9]: Not Active; Drug uptake [12]: Active; Drug uptake [13]: Active; Drug uptake [14]: Not Active; Drug uptake [22]: Not Active; Drug uptake [24]: Active
–,–,–,–,–,Active,Active,Not Active,Not Active,2,Active,Active,2,2,3,CC1(C)C(/C=C/C=C/C=C/C=C2/N(CCCCS(=O)(=O)[O-])c3ccc4ccccc4c3C2(C)C)=[N+](CCCCS(=O)(=O)[O-])c2ccc3ccccc3c21.[Na+] [INDOCYANINE GREEN],Drug uptake [25]: Active; Drug uptake [26]: Active; Drug uptake [27]: Active; Drug uptake [28]: Active; Drug uptake [29]: Active; Drug uptake [30]: Active; Drug uptake [31]: Active; Drug uptake [32]: Active

# Second part, the compound before the results:
SMILES,Drug uptake [1],Drug uptake [2],Drug uptake [3],Drug uptake [4],Drug uptake [5],Drug uptake [10],Drug uptake [11],Drug uptake [15],Drug uptake [16],Ratio [17],Drug uptake [18],Drug uptake [19],Ratio [20],Ratio [21],Ratio [23],other results
CC1(C)C(/C=C/C=C/C=C/C=C2/N(CCCCS(=O)(=O)[O-])c3ccc(I)cc3C2(C)C)=[N+](CCCCS(=O)(=O)[O-])c2ccc(I)cc21.[Na+],Active,Active,Active,Active,Active,–,–,–,–,–,–,–,–,–,–,–
CC1(C)C(/C=C/C=C/C=C/C=C2/N(CCCCS(=O)(=O)[O-])c3cc(I)ccc3C2(C)C)=[N+](CCCCS(=O)(=O)[O-])c2cc(I)ccc21.[Na+],Active,Active,Active,Active,Active,–,–,–,–,–,–,–,–,–,–,–
